RBBP9 inhibitor: human RBBP9 inhibitors, primary screen, biochemical, fluorescence polarization, FP-Rh probe, HTS; Serine hydrolase RBBP9 (Homo sapiens), O75884; recombinant RBBP9; inhibition, % at 7.94 µM; 0.2% of 220,000 active; AID 1515, 2009;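 active = inhibition above the campaign mean of all tested compounds plus 3 SD, cut at about 14% in these data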
Target sequence (O75884 whole entry, looked up): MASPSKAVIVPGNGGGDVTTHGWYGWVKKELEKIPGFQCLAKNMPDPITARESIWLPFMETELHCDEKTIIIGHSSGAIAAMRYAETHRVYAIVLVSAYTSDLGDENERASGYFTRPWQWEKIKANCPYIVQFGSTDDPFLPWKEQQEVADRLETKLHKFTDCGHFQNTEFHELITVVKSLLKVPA
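Test system – recombinant human RBBP9 · Input – RBBP9 2.5 µM in dispensing solution, pre-mixing · Medium – Tris buffer pH 8.0, NaCl, Pluronic · Schedule – preincubation 30 min plus labeling 45 min at 25 °C · Measured by – fluorescence polarization · Measure – % inhibition · Controls – DMSO and no-protein wells · Replicates – one well per compound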
Arbovirus anti: antivirals against arbovirus infection, primary screen, cell-based, full library, 10K replicate subset. AID 1251, 2008. 0.37% of 200,000 active. inhibition, % at 10 µM. arbovirus infection cell-based antiviral screen; in the data active = inhibition above about 30%
Autophagy HCS: autophagy modulators in MEF cells, primary screen, imaging, high-content, MEF GFP-LC3; 0.98% of 190,000 active; MEF GFP-LC3 puncta imaging; test concentration mostly 10 µM; calls only at 10 µM (by protocol); AID 463193, 2010;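 active = percentage of spot-positive cells more than 3 SD above its plate mean, without a fluorescence outlier flag or 80% toxicity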
Insulin prom inh: inhibitors of insulin promoter-driven GFP, primary screen, imaging, TRM-6 cells, eGFP reporter, cell count; reporter expression induced with tamoxifen; inhibition, % at 2 µM; 0.9% of 130,000 active; AID 1273, 2008;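 active = inhibition above the mean plus 3 SD, with well images judged a real hit on visual review, cut at about 60% in these data, passing the limit was not always enough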
PKD1 kinase inh: inhibitors of human PKD1 kinase, biochemical, fluorescence polarization. AID 797, 2007. inhibition, % (no concentration beside the values). PKD1 kinase fluorescence polarization assay. 0.056% of 200,000 active. Serine/threonine-protein kinase D1 (Homo sapiens), Q15139; in the data active = inhibition above about 50%
Insulin prom up: insulin promoter activators in MIN6 cells, imaging, high-content screening, mouse beta cells; AID 1625, 2009; MIN6 insulin promoter-GFP reporter; hits give high values; 0.3% of 190,000 active; z-score at 5 µM;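 active = z-score above 3 at 5 µM with at least 500 cells counted in the well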
A number is an active result; . = inactive; ? = inconclusive; / = no result shown; + = active, no number. A selection: hits, their analogues and other compounds. The true share with any hit is near 2.1%.

SMILES	RBBP9 inhibitor	Arbovirus anti	Autophagy HCS	Insulin prom inh	PKD1 kinase inh	Insulin prom up
COC(=O)c1[nH]c2cccc(Cl)c2c1NC(=O)CN(C)C1CCCCC1	.	.	.	.	.	3.5
CN1C(=O)CSc2ccc(NC(=O)N3CCN(c4ccccn4)CC3)cc21	.	.	.	/	.	.
CCOC(=O)c1cccc(NC(=O)CN2CCN(c3ccc(OC)cc3)CC2)c1	.	.	.	.	.	.
Cc1n[nH]c(=S)c2nn(-c3ccccc3F)c(C)c12	.	.	.	.	.	.
Fc1c(F)c(F)c(CSc2nc3ccccc3[nH]2)c(F)c1F	.	.	.	.	.	.
CC[C@H](C)[C@@H](NC(=O)O[C@@H]1C(=O)c2cc(OC)ccc2O[C@H]1c1ccc(OC)c(Br)c1)C(=O)OC	.	.	.	.	.	.
CCN(CC)C(c1ccc(F)cc1)c1nnnn1CC1CCCO1 (stereo not given)	.	.	.	92.9	.	.
O=C(NCc1cccs1)C1CCCN(S(=O)(=O)c2cnc[nH]2)C1 (stereo not given)	.	.	+	/	.	.
Cc1ccc2nc(-c3ccccc3Cl)cc(C(=O)Nc3cc(C)on3)c2c1	.	34.1	.	.	.	.
COc1ccc(-n2nnnc2SCC(=O)c2cccc(OC)c2)cc1	.	.	.	/	.	.
Cc1ccc(C(=O)N2CCN(c3ccccn3)CC2)cc1	.	.	.	/	.	.
Cn1nc(-c2ccccc2)c(C(=O)NCC(=O)O)c1Cl	.	.	.	.	.	.
N#CCCN1CCNCC1	.	.	.	68	.	.
Cc1ccc(SCc2cn3c(C)cc(C)nc3n2)cc1	.	/	/	/	/	.
O=C(O)CSc1nnc(CNc2cccc(C(F)(F)F)c2)n1Cc1ccco1	.	34	.	.	.	.
COc1ccc2cc(C(=O)OC(C)C)sc(=O)c2c1OC	.	.	.	71	.	/
CC(=O)Nc1ccc(N2CCc3c(C)c(C#N)c4nc5ccccc5n4c32)cc1	.	.	+	.	.	3.8
O=C1/C(=C/c2ccncc2)CCC/C1=C\c1ccncc1	.	.	+	/	.	?
O=C(Cn1c(O)c(/C=C2\C=Nc3ccccc32)sc1=O)Nc1ccc2c(c1)OCO2	.	.	+	/	.	.
Cc1cc(Nc2cccc(O)c2)c2ccccc2n1	.	.	.	/	.	.
Cn1c(COc2cccc3ccccc23)nnc1SCC(=O)OC1CCCCC1	.	/	/	/	/	.
Cn1nc(-c2ccccc2F)c2cc(C(=O)Nc3ccc4c(c3)OCCO4)sc21	.	.	.	.	.	.
CCOc1ccc(CCN2C(=O)C(=O)N([C@H](CCCN(C)Cc3ccccc3)CNCc3ccccc3)C[C@@H]2C(C)C)cc1	/	/	/	/	/	.
Cc1cc(C)n(C(=O)CCC2COc3ccccc3O2)n1 (stereo not given)	.	.	.	.	.	3.5
Cc1ccc(C(=O)NC(C#N)=C(Cl)Cl)cc1	.	.	.	.	.	.
SMILES	RBBP9 inhibitor	Arbovirus anti	Autophagy HCS	Insulin prom inh	PKD1 kinase inh	Insulin prom up
CN1CC=C2C(C#N)=C(N)C(C#N)(C#N)C(c3cccc(Cl)c3Cl)C2C1 (stereo not given)	.	.	+	.	.	/
COc1ccccc1NC(=O)N1CCC(c2nc3cc(C)c(C)cc3[nH]2)CC1	.	.	+	.	.	/
Cn1c(=O)cc(SCC(=O)N2CCN(c3ccccc3)CC2)c2ccccc21	.	.	.	84.6	.	.
CN1CCN(Cc2c(O)ccc3cc(Br)ccc23)CC1	.	.	.	.	.	.
CCOC(=O)c1c(NC(=O)CSc2nnc(C)c(=O)[nH]2)sc(C)c1C	.	.	.	/	.	.
C=CCc1c(C)[nH]c2ccc(C)cc2c1=O	.	.	.	.	.	.
CCOC(=O)/C(=C\c1ccc([N+](=O)[O-])o1)NC(=O)c1ccccc1	.	.	+	.	.	.
N#CC1=C(N)Oc2c(ccc3ccccc23)C1c1cccs1 (stereo not given)	.	.	+	.	.	.
Cn1cccc1Cc1nnc(SCC(=O)Nc2cccc(F)c2)n1CCc1ccccc1	.	.	+	/	.	.
CCCN1C(=O)/C(=C/c2c(NCCCOC(C)C)nc3c(C)cccn3c2=O)SC1=S	.	.	+	.	.	/
CCN(CC)C(=O)CSC1=N/C(=C/c2ccco2)C(=O)N1c1ccc(OC)c(Cl)c1	.	37	.	/	.	.
CCOc1ccc(N=C2NC(=O)S/C2=C\c2ccc(N(C)C)cc2)cc1	.	.	+	.	.	.
O=C1c2ccc(Oc3cccc([N+](=O)[O-])c3)cc2C(=O)N1c1ccccn1	.	.	.	/	.	.
OC(CNC1CCCCC1)CNC1CCCCC1	.	39.2	.	.	.	.
c1ccc(CNc2nc(N3CCN(Cc4ccccc4)CC3)nc3ccccc23)cc1	.	/	/	/	/	.
CCOC(=O)c1sc2nc(C)cc(C)c2c1N	.	.	.	77	.	.
O=C(Nc1ccc2oc(=O)ccc2c1)c1cc2ccccc2o1	.	.	.	.	.	.
Nc1nc2c3ccccc3nc(Cc3ccccc3)n2n1	.	.	.	.	.	.
COc1ccc(-c2cc(-c3ccc(OC)c(OC)c3)n[nH]2)c(O)c1	.	32	.	.	.	.
CCc1ccc2c(c1)C1(NN=C(c3ccc(C)cc3)S1)C(=O)N2 (stereo not given)	.	.	.	.	.	?
CCC(C)N1C(=O)/C(=C/c2c(NCCCOC(C)C)nc3c(C)cccn3c2=O)SC1=S (stereo not given)	.	.	?	.	.	/
CCCCN1C(=O)/C(=C/C=C2\N(C)c3ccccc3C2(C)C)SC1=S	.	.	+	/	.	/
CC(C)NC(=O)N1CCN(c2ccncc2S(=O)(=O)N2CCOCC2)CC1	.	.	.	.	.	5.83
COc1cc(C(=O)OCc2cc3ccccc3[nH]c2=O)cc(OC)c1OC	.	.	.	.	.	.
CN(C(=S)NC1CCCCC1)C1(c2ccccc2Cl)CCCCC1=O (stereo not given)	.	.	+	/	.	.
Cc1nn2c(Nc3ccccc3)c3c(nc2c1-c1ccccc1)CCC3	.	.	.	91	.	.
Cc1ccc(C(=O)Nc2nc(=O)n(C(=O)c3ccccc3C)s2)cc1	.	.	.	.	.	.
COC(=O)/C(=C1/Oc2ccc(C(C)(C)C)cc2S1)C(F)(F)F	.	.	.	/	.	/
